From PubChem
MrgX1 agonist: agonists of human MrgX1 receptor. MrgX1-HEK293 cells, Fluo-4 calcium fluorescence, agonist mode; hits give high values. 0.44% of 310,000 active. B-score at 10 µM. AID 588627. Q96LB2;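 active means calcium response B-score plate-corrected fluorescence ratio at least 3 library SD, with starting fluorescence B-score inside 5 SD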
Target sequence (Q96LB2 whole entry, looked up): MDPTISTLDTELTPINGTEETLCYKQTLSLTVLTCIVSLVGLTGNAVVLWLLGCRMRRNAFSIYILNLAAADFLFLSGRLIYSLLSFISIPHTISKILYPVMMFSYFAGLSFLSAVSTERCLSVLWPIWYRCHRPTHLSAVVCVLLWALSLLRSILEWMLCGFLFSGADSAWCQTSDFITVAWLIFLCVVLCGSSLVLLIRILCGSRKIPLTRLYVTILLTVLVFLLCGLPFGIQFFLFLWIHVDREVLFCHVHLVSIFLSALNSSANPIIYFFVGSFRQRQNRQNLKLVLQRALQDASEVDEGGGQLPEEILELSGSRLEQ
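Test system: HEK293 cells stably expressing human MrgX1 receptor; amount: 15,000 cells per well; doses: compound delivered in addition one of three; times: overnight plating before 1 h dye loading; detection: Fluo-4 NW calcium-flux fluorescence, kinetic read; read-out basis: B-scored fluorescence response ratio; controls: positive and negative controls per plate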
MrgX1 antag: antagonists of human MrgX1 receptor; Q96LB2; MRGX1-HEK293 calcium flux, Fluo-4, BAM8-22 antagonism; hits give low values; B-score at 10 µM; 1.3% of 310,000 active;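 active means calcium-response B-score plate-corrected more than 3 library SD below zero, starting fluorescence within 5 deviations, no agonist response on first addition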;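 further: peak minus trough fluorescence over baseline after final BAM8-22 challenge near maximal dose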
RGS4 act: RGS4 potentiation or activation; HEK293 M3R/inducible RGS4, carbachol calcium flux Fluo4; hits give low values; B-score at 10 µM; 0.92% of 310,000 active; AID 463111;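 active means B-score of the integrated calcium signal more than 4 SD below the library mean, with starting fluorescence not abnormally high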;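 further: negative B-score means reduced calcium response which marks RGS4 activation or potentiation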
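Material: Inducible-RGS4 HEK293 cells carrying M3 receptor; also added: carbachol at ECmax as muscarinic agonist stimulus; incubation: compound preincubation 20 min at room temperature before agonist; signal: Fluo4-AM (2 µM) calcium-flux fluorescence, kinetic read; measure: integrated calcium ratio converted to B score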
MrgX1 allo act: human MrgX1 positive allosteric modulation, primary screen. MrgX1-HEK293, Fluo-4 calcium flux, FDSS; hits give high values. B-score at 10 µM. 0.63% of 310,000 active. AID 588675;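 active means plate-corrected calcium response at least 3 library SD above typical, normal starting fluorescence, not activating the receptor alone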;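 further: compound read alongside a low EC10 to EC30 dose of BAM8-22 agonist; peak minus trough fluorescence over baseline measured at the second addition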
RGS4 block: human RGS4 inhibition; P49798; AID 463165; B-score at 10 µM; HEK293 M3R/RGS4 inducible, Fluo-4 calcium flux; hits give high values; triggered by carbachol at its EC20; 0.45% of 310,000 active;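 active means B-score, a plate-corrected calcium signal, over three deviations above library mean, with baseline fluorescence within five deviations of library mean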;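 further: RGS4 expression induced by doxycycline in cells with stable M3 receptor; B-score is computed from the integrated fluorescence ratio over baseline after carbachol; higher B-score means a larger calcium signal and so more RGS4 inhibition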
Target sequence (P49798 whole entry, looked up): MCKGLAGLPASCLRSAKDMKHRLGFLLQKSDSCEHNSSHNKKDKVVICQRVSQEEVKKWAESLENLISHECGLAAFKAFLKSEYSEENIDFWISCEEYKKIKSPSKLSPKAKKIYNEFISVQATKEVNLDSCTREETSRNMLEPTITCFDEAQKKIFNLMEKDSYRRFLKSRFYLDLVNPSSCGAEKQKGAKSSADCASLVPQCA
MrgX1 antag conf: human MrgX1 receptor antagonism, re-confirmation screen. shares compounds with MrgX1 antag. MrgX1-HEK293, BAM8-22 calcium flux, Fluo-4; hits give low values. remaining BAM8-22 calcium response % of control (hits give low values), % at 10 µM. 19% of 2,300 active. AID 602420;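 active means remaining agonist calcium response no higher than 100% minus 3 SD of agonist-only control wells, with starting fluorescence near control levels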;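 further: agonist BAM8-22 given at a near maximal EC90 to ECmax level; peak minus minimum fluorescence divided by baseline after agonist addition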
HEK293 Ca flux: MrgX1 antagonist counter-screen hit in parental HEK293 cells; 2% of 4,000 active; fluorescence ratio F(max-min)/F0 at 10 µM; AID 624111; shares compounds with MrgX1 antag; Fluo-4 calcium fluorescence, FDSS;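 active means duplicate-averaged calcium fluorescence ratio at least three times the standard deviation of buffer wells, a nonspecific response in parental cells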
HEK293 Ca counter: MrgX1 allosteric activator counter-screen hit in parental HEK293 cells; shares compounds with MrgX1 antag; parental HEK293 calcium flux, Fluo-4 fluorescence ratio; hits give high values; fluorescence ratio F(max-min)/F0 at 10 µM; 0.4% of 4,000 active; AID 624114;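 active means calcium fluorescence ratio, averaged over duplicates, at least 3 SD of the buffer-well ratio, meaning a nonspecific response in receptor-free cells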;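 further: untransfected parental HEK293 lacking MrgX1 used as counterscreen for MrgX1 allosteric activators; fluorescence change taken during the second addition on a kinetic imager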
HEK293 Ca cntr2: MrgX1 activator counter-screen hit in parental HEK293 cells | shares compounds with MrgX1 antag | Fluo-4 calcium fluorescence (FDSS); hits give high values | fluorescence ratio F(max-min)/F0 at 10 µM | 8.7% of 4,000 active;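 active means calcium fluorescence ratio at least three times the spread of buffer wells, meaning a non-specific response in parental cells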
Each line names hits and unclear results; the compound was inactive in the other large screens (follow-up assays come after a bar, where shown). This is a sample that favours compounds with a hit; in the whole collection about 3.5% have one here.

Cc1occc1C(=O)Nc1cnn(CCCC(=O)O)c1	MrgX1 antag -4.9 | MrgX1 antag conf inactive | HEK293 Ca flux inactive | HEK293 Ca counter inactive | HEK293 Ca cntr2 inactive
CC(C)(C)N(Cc1nc(-c2ccccc2)no1)C(=O)c1ccc2c(c1)OCO2	none
O=c1[nH]c(CO)nc2c1oc1ccccc12	MrgX1 antag -6.7 | MrgX1 antag conf inactive | HEK293 Ca flux inactive | HEK293 Ca counter inactive | HEK293 Ca cntr2 inactive
CCCOCC1CC(CCc2nc(=S)[nH][nH]2)C(=O)O1 (centres undefined)	MrgX1 antag -5.3 | MrgX1 antag conf inactive | HEK293 Ca flux inactive | HEK293 Ca counter inactive | HEK293 Ca cntr2 inactive
Cc1nnnn1/C(=C\c1ccccc1)C(=O)OCC(=O)NC(C)(C)C	none
COc1ccc(CN(C(=O)c2cc3ccccc3oc2=O)C2CCS(=O)(=O)C2)cc1 (centres undefined)	none
CCCCc1ncc(CN2CCC(CC3CCCCO3)(C(=O)OCC)CC2)[nH]1 (centres undefined)	none
Cc1ccc(CN2CCN(Cc3ccc(C)s3)CC2CCO)cc1 (centres undefined)	MrgX1 antag -5.08 | MrgX1 antag conf inactive | HEK293 Ca flux inactive | HEK293 Ca counter inactive | HEK293 Ca cntr2 inactive
CCCS(=O)(=O)N1CCN(c2cc3c(cc2[N+](=O)[O-])n(C)c(=O)n3C)CC1	none
CC1(C)CC(CC(=O)O)(c2ccc(F)cc2)CCO1 (centres undefined)	MrgX1 antag -6 | MrgX1 antag conf inactive | HEK293 Ca flux inactive | HEK293 Ca counter inactive | HEK293 Ca cntr2 inactive
COc1ccc(C(c2nnnn2C2CCCC2)N2CCN(C(=O)c3ccco3)CC2)cc1OC (centres undefined)	none
O=P(C(=NCCO)NO)(N1CCOCC1)N1CCOCC1	none
Cc1ccc(-c2csc(C3=C(O)CN(NC(=O)c4ccco4)C3=N)n2)cc1	none
CCCN1CCN(CCCNC(=O)C2CCCN(c3nc4ccc(OCC)cc4s3)C2)CC1 (centres undefined)	none
CC(C)[C@H](NC(=O)C1CCN(S(=O)(=O)c2ccc(F)cc2)CC1)C(=O)NCc1ccncc1	none
CCC(C)(C)NC(=O)C1CCCN(S(=O)(=O)c2ccc3c(c2)CC(C)N3C(=O)C2CC2)C1 (centres undefined)	none
Cc1cc(C)cc(C(=O)NCC(=O)OCC(=O)N(C)c2ccccc2)c1	MrgX1 antag -5.14 | MrgX1 antag conf inactive | HEK293 Ca flux inactive | HEK293 Ca counter inactive | HEK293 Ca cntr2 inactive
Cc1ccccc1NC(=O)Cc1nc(COC(=O)C(C)C)cs1	none
COc1ccc(Cc2nnc(NC(=O)c3cccc(F)c3)s2)cc1OC	none
Cc1ccc(CNC(=O)NC2CCCCC2)cc1	MrgX1 antag -5.1 | MrgX1 antag conf inactive | HEK293 Ca flux inactive | HEK293 Ca counter inactive | HEK293 Ca cntr2 inactive
N#Cc1ccc(OS(=O)(=O)c2ccc(-c3ccon3)s2)cc1	MrgX1 antag -4.7 | MrgX1 antag conf inactive | HEK293 Ca flux inactive | HEK293 Ca counter inactive | HEK293 Ca cntr2 inactive
CCCCCCN(C(=O)CCCCCN1C(=O)NC(c2ccc(-c3ccccc3)cc2)C(C(=O)OCc2ccccc2)=C1C)C(C(=O)NCCCC)c1ccccc1 (centres undefined)	none (no result: MrgX1 agonist, MrgX1 antag, MrgX1 allo act)
Cc1ccc(C(=O)Nc2ccncc2)cc1S(=O)(=O)N1CCOCC1	MrgX1 antag -4.64 | MrgX1 antag conf inactive | HEK293 Ca flux inactive | HEK293 Ca counter inactive | HEK293 Ca cntr2 63.7
CSc1ccc(CN2CCN(Cc3ccccc3)C(CCO)C2)cc1 (centres undefined)	MrgX1 antag -4.84 | MrgX1 antag conf 82.7% | HEK293 Ca flux inactive | HEK293 Ca counter inactive | HEK293 Ca cntr2 inactive
